Assay results from ChEMBL document CHEMBL3751829, “Synthesis and biological evaluation of 3-tetrazolo steroidal analogs: Novel class of 5α-reductase inhibitors” (Bioorg Med Chem, 2016).

How the values were obtained:
[1] = target: T1, 3-oxo-5-alpha-steroid 4-dehydrogenase 1 (Homo sapiens) (UniProt P18405); experiment: Inhibition of human 5alpha-1 reductase expressed in HEK293 cells assessed as suppression of conversion of [3]androstenedione at 10 uM incubated for 30 mins by radioactivity-based HPLC analysis; type: cell-based
T1 sequence (whole entry): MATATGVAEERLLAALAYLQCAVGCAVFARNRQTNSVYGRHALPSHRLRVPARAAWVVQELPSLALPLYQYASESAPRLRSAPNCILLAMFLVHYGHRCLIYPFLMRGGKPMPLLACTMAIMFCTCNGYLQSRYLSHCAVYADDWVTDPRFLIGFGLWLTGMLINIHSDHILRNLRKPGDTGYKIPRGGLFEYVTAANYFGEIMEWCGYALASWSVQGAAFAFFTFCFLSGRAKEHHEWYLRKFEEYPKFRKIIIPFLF
Procedure, shortened: (§1)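 Stably transfected HEK293 lines expressing 5AR-1 (HEK-I) or 5AR-2 (HEK-II) were sonicated in saccharose/Tris/EDTA buffer. The suspension was incubated at 37 °C for 30 min with 500 nM androstenedione solution plus [3H]androstenedione and an NADP/glucose/G6PDH regenerating system. Test compounds were added in 2% DMSO. The reaction was stopped with ether; steroids were extracted and analysed by radio-HPLC.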

[2] = target: T1, 3-oxo-5-alpha-steroid 4-dehydrogenase 1 (Homo sapiens); experiment: Inhibition of human 5alpha-1 reductase expressed in HEK293 cells assessed as suppression of conversion of [3]androstenedione at 2 uM incubated for 30 mins by radioactivity-based HPLC analysis; type: cell-based
Procedure, shortened: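 Lysates of stably transfected HEK293 cells (80% confluent cells sonicated in 300 mM saccharose, 5 mM Tris–HCl, 0.1 mM EDTA). Master mix: Tris buffer, androstenedione (500 nM solution) plus tracer [3H]androstenedione, NADP/glucose/glucose-6-P-dehydrogenase regenerating system; compound added in 2% DMSO. Cell suspension mixed 1:1 with master mix, 37 °C for 30 min. Stopped with ether; steroids extracted, dried, taken up in methanol, radio-HPLC.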

[3] = target: T2, 3-oxo-5-alpha-steroid 4-dehydrogenase 2 (Homo sapiens) (UniProt P31213); experiment: Inhibition of human 5alpha-2 reductase expressed in HEK293 cells assessed as suppression of conversion of [3]androstenedione at 10 uM incubated for 30 mins by radioactivity-based HPLC analysis; type: cell-based; procedure, shortened: as §1
T2 sequence (whole entry): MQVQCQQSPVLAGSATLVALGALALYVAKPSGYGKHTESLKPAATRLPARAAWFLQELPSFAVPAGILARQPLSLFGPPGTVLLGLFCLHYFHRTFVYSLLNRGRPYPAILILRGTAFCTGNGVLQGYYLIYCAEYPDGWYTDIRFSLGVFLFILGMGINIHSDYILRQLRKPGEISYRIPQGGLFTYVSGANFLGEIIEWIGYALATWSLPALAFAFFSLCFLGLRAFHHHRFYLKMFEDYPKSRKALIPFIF

[4] = target: T2, 3-oxo-5-alpha-steroid 4-dehydrogenase 2 (Homo sapiens); experiment: Inhibition of human 5alpha-2 reductase expressed in HEK293 cells assessed as suppression of conversion of [3]androstenedione at 2 uM incubated for 30 mins by radioactivity-based HPLC analysis; type: cell-based; procedure, shortened: as §1
[5] = target: T3, 3-oxo-5-alpha-steroid 4-dehydrogenase 2 (Homo sapiens, UniProt P31213); experiment: Inhibition of human 5alpha-2 reductase expressed in HEK293 cells assessed as suppression of conversion of [3]androstenedione incubated for 30 mins by radioactivity-based HPLC analysis; type: cell-based; procedure, shortened: as §1
T3 sequence (P31213 whole entry): T2 sequence (whole entry)

[6] = Cytotoxicity against human DU145 cells by rapid colorimetric assay; type: functional, cell-based, DU-145; details: du-145
Procedure, shortened: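 Antiproliferative test on DU-145 cells using the Mosmann method. Seven concentrations were tested in culture medium.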

[7] = test system: Rattus norvegicus; experiment: Increase in body weight gain in male wistar rat at 5ml/kg, po qd measured on 15th day after 24 hrs of last dose (Rvb=9.412+/-1.632g%); type: ADME, organism-based; details: in vivo
[8] = test system: Rattus norvegicus; experiment: Effect on organ weight in male wistar rat assessed as liver tissue weight per 100g at 5ml/kg, po qd measured on 15th day after 24 hrs of last dose (Rvb=2.994+/- 0.254 g/100g); type: ADME, organism-based; details: in vivo
[9] = test system: Rattus norvegicus; experiment: Effect on organ weight in male wistar rat assessed as ventral prostate tissue weight per 100g at 5ml/kg, po qd measured on 15th day after 24 hrs of last dose (Rvb=59.494+/- 4.733 mg/100g); type: functional, Prostate gland
[10] = test system: Rattus norvegicus; experiment: Effect on organ weight in male wistar rat assessed as dorsal prostate tissue weight per 100g at 5ml/kg, po qd measured on 15th day after 24 hrs of last dose (Rvb=50.325+/-7.519 mg/100g); type: functional, Prostate gland
[11] = test system: Rattus norvegicus; experiment: Effect on organ weight in male wistar rat assessed as seminal vesicles tissue weight per 100g at 5ml/kg, po qd measured on 15th day after 24 hrs of last dose (Rvb=175.439+/-12.833 mg/100g); type: ADME, organism-based; details: in vivo
[12] = test system: Rattus norvegicus; experiment: Effect on organ weight in male wistar rat assessed testis tissue weight per 100g at 5ml/kg, po qd measured on 15th day after 24 hrs of last dose (Rvb=1054.099+/- 55.648 mg/100g); type: ADME, organism-based; details: in vivo
[13] = test system: Rattus norvegicus; experiment: Effect on organ weight in male wistar rat assessed as adrenal tissue weight per 100g at 5ml/kg, po qd measured on 15th day after 24 hrs of last dose (Rvb=14.762 +/-0.600 mg/100g); type: ADME, organism-based; details: in vivo
[14] = test system: Rattus norvegicus; experiment: Effect on organ weight in male wistar rat assessed as vas deferens tissue weight per 100g at 5ml/kg, po qd measured on 15th day after 24 hrs of last dose (Rvb=67.613+/-3.248 mg/100g); type: functional
[15] = test system: Rattus norvegicus; experiment: Effect on organ weight in male wistar rat assessed as epididymis tissue weight per 100g at 5ml/kg, po qd measured on 15th day after 24 hrs of last dose (Rvb=187.356+/- 5.961 mg/100g); type: functional
[16] = test system: Rattus norvegicus; experiment: Decrease in ventral prostate organ weight in male wistar rat at 5ml/kg, po qd measured on 15th day after 24 hrs of last dose; type: functional, Prostate gland; parameters: scale not given: the % may be the effect or the level left
[17] = test system: Rattus norvegicus; experiment: Decrease in dorsal prostate organ weight in male wistar rat at 5ml/kg, po qd measured on 15th day after 24 hrs of last dose; type: functional, Prostate gland; parameters: scale not given: the % may be the effect or the level left
[18] = test system: Rattus norvegicus; experiment: Decrease in vas deferens organ weight in male wistar rat at 5ml/kg, po qd measured on 15th day after 24 hrs of last dose; type: functional; parameters: scale not given: the % may be the effect or the level left
[19] = test system: Rattus norvegicus; experiment: Decrease in epididymis organ weight in male wistar rat at 5ml/kg, po qd measured on 15th day after 24 hrs of last dose; type: functional; parameters: scale not given: the % may be the effect or the level left
[20] = target: T4, 3-oxo-5-alpha-steroid 4-dehydrogenase 1 (Homo sapiens, UniProt P18405); experiment: Inhibition of human 5alpha-1 reductase expressed in HEK293 cells assessed as suppression of conversion of [3]androstenedione incubated for 30 mins by radioactivity-based HPLC analysis; type: cell-based; procedure, shortened: as §1
T4 sequence (P18405 whole entry): T1 sequence (whole entry)

[21] = test system: Rattus norvegicus; experiment: Toxicity in male wistar rat assessed induction of mortality at 5ml/kg, po qd measured on 15th day after 24 hrs of last dose; type: organism-based; details: in vivo
Procedure, shortened: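 Mature male Wistar rats, groups of 5, standard diet. Compounds suspended in 0.50% CMC sodium given orally at 5 ml/kg once daily for 14 days; controls received vehicle only. Animals weighed and killed under ether on day 15, 24 h after last dose.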

Work on `CC(=O)C1CC[C@H]2[C@@H]3CC=C4C=C(c5nnn[nH]5)CC[C@]4(C)[C@H]3CC[C@]12C` (stereo partly specified) yielded an inhibition [1] of 95%, an inhibition [2] of 82.6% and an inhibition [3] of 100%. For the same compound, the inhibition [4] was 100%, the IC50 [5] was 15.6 nM and the IC50 [6] was “Not Active”. It also gave an Activity [7] of 8.328 g%, an Activity [8] of 3.649 g and an Activity [9] of 38.433 mg. For the same compound, the Activity [10] was 41.379 mg, the Activity [11] was 78.265 mg and the Activity [12] was 844.538 mg. For the same compound, the Activity [13] was 17.762 mg, the Activity [14] was 29.009 mg and the Activity [15] was 127.85 mg. It also gave an Activity [16] of 35.4%, an Activity [17] of 17.78% and an Activity [18] of 57.1%. For the same compound, the Activity [19] was 31.76%, the IC50 [20] was 547 nM and the Activity [21] was “Non-toxic”.
